Measured values as given in ChEMBL document CHEMBL4689842, “EUbOPEN Chemogenomics Library wave 1” (2021).

System: HEK-293T
Experiment: Multiplex assay against HEK293T;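 on Population Tubulin-Different-Phenotype (%): share of the cells with healthy nuclei that show this phenotype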
Type: toxicity, cell-based
Conditions: human
In short: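 On a CQ1 microscope at 37°C and 5% CO2, live cells were imaged after compound addition. They had been stained at seeding with Hoechst33342, BioTracker Green Microtubule Cytoskeleton Dye, MitoTracker Red and Annexin V Alexa Fluor 680. CellPathfinder machine-learning gating assigned cells to Hoechst high-intensity objects or normal cells, normal cells to healthy, pyknosed or fragmented nuclei, and pyknosed cells to mitotic or apoptotic. Tubulin, mitochondrial-mass and membrane-permeability phenotypes are per cents of healthy-nucleus cells.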

[1] = 12 h, 1 µM, compound concentration 1 uM, replicate 1
[2] = 12 h, 1 µM, compound concentration 1 uM, replicate 2
[3] = 12 h, 10 µM, compound concentration 10 uM, replicate 1
[4] = 12 h, 10 µM, compound concentration 10 uM, replicate 2
[5] = 24 h, 1 µM, compound concentration 1 uM, replicate 1
[6] = 24 h, 1 µM, compound concentration 1 uM, replicate 2
[7] = 24 h, 10 µM, compound concentration 10 uM, replicate 1
[8] = 24 h, 10 µM, compound concentration 10 uM, replicate 2
[9] = 48 h, 1 µM, compound concentration 1 uM, replicate 1
[10] = 48 h, 1 µM, compound concentration 1 uM, replicate 2
[11] = 48 h, 10 µM, compound concentration 10 uM, replicate 1
[12] = 48 h, 10 µM, compound concentration 10 uM, replicate 2

CN1CCN(c2ccc(OC(F)(F)F)c(Nc3ncc4c(n3)-c3c(c(C(N)=O)nn3CCO)CC4)c2)CC1 [ONVANSERTIB]
Population Apoptotic (%) [1]: 68%
Population Fragmented Nuclei (%) [1]: 13%
Population Healthy Nuclei (%) [1]: 36%
Population Hoechst High Intensity Objects (%) [1]: 16%
Population Membrane Permeable-Phenotype (%) [1]: 6%
Population Mitochondria Different-Phenotype (%) [1]: 83%
Population Mitotic Cells (%) [1]: 31%
Population Normal (%) [1]: 83%
Population Pyknosed Nuclei (%) [1]: 50%
Population Tubulin-Different-Phenotype (%) [1]: 39%
Total Cell Count [1]: 216
Population Apoptotic (%) [2]: 21%
Population Fragmented Nuclei (%) [2]: 11%
Population Healthy Nuclei (%) [2]: 23%
Population Hoechst High Intensity Objects (%) [2]: 5%
Population Membrane Permeable-Phenotype (%) [2]: 0%
Population Mitochondria Different-Phenotype (%) [2]: 32%
Population Mitotic Cells (%) [2]: 78%
Population Normal (%) [2]: 94%
Population Pyknosed Nuclei (%) [2]: 65%
Population Tubulin-Different-Phenotype (%) [2]: 24%
Total Cell Count [2]: 113
Population Apoptotic (%) [3]: 67%
Population Fragmented Nuclei (%) [3]: 8%
Population Healthy Nuclei (%) [3]: 41%
Population Hoechst High Intensity Objects (%) [3]: 12%
Population Mitochondria Different-Phenotype (%) [3]: 98%
Population Mitotic Cells (%) [3]: 32%
Population Normal (%) [3]: 87%
Population Pyknosed Nuclei (%) [3]: 49%
Population Tubulin-Different-Phenotype (%) [3]: 96%
Total Cell Count [3]: 269
Population Apoptotic (%) [4]: 31%
Population Fragmented Nuclei (%) [4]: 5%
Population Healthy Nuclei (%) [4]: 30%
Population Hoechst High Intensity Objects (%) [4]: 2%
Population Membrane Permeable-Phenotype (%) [4]: 1%
Population Mitochondria Different-Phenotype (%) [4]: 82%
Population Mitotic Cells (%) [4]: 68%
Population Normal (%) [4]: 97%
Population Pyknosed Nuclei (%) [4]: 64%
Population Tubulin-Different-Phenotype (%) [4]: 81%
Total Cell Count [4]: 234
Population Apoptotic (%) [5]: 60%
Population Fragmented Nuclei (%) [5]: 16%
Population Healthy Nuclei (%) [5]: 23%
Population Hoechst High Intensity Objects (%) [5]: 14%
Population Membrane Permeable-Phenotype (%) [5]: 9%
Population Mitochondria Different-Phenotype (%) [5]: 83%
Population Mitotic Cells (%) [5]: 39%
Population Normal (%) [5]: 85%
Population Pyknosed Nuclei (%) [5]: 60%
Population Tubulin-Different-Phenotype (%) [5]: 67%
Total Cell Count [5]: 211
Population Apoptotic (%) [6]: 15%
Population Fragmented Nuclei (%) [6]: 11%
Population Healthy Nuclei (%) [6]: 26%
Population Hoechst High Intensity Objects (%) [6]: 9%
Population Membrane Permeable-Phenotype (%) [6]: 0%
Population Mitochondria Different-Phenotype (%) [6]: 68%
Population Mitotic Cells (%) [6]: 84%
Population Normal (%) [6]: 90%
Population Pyknosed Nuclei (%) [6]: 62%
Population Tubulin-Different-Phenotype (%) [6]: 62%
Total Cell Count [6]: 122
Population Apoptotic (%) [7]: 55%
Population Fragmented Nuclei (%) [7]: 7%
Population Healthy Nuclei (%) [7]: 41%
Population Hoechst High Intensity Objects (%) [7]: 15%
Population Membrane Permeable-Phenotype (%) [7]: 2%
Population Mitochondria Different-Phenotype (%) [7]: 95%
Population Mitotic Cells (%) [7]: 44%
Population Normal (%) [7]: 84%
Population Pyknosed Nuclei (%) [7]: 50%
Population Tubulin-Different-Phenotype (%) [7]: 90%
Total Cell Count [7]: 303
Population Apoptotic (%) [8]: 42%
Population Fragmented Nuclei (%) [8]: 5%
Population Healthy Nuclei (%) [8]: 39%
Population Hoechst High Intensity Objects (%) [8]: 4%
Population Membrane Permeable-Phenotype (%) [8]: 4%
Population Mitochondria Different-Phenotype (%) [8]: 83%
Population Mitotic Cells (%) [8]: 57%
Population Normal (%) [8]: 95%
Population Pyknosed Nuclei (%) [8]: 54%
Population Tubulin-Different-Phenotype (%) [8]: 83%
Total Cell Count [8]: 256
Population Apoptotic (%) [9]: 57%
Population Fragmented Nuclei (%) [9]: 20%
Population Healthy Nuclei (%) [9]: 18%
Population Hoechst High Intensity Objects (%) [9]: 20%
Population Membrane Permeable-Phenotype (%) [9]: 0%
Population Mitochondria Different-Phenotype (%) [9]: 59%
Population Mitotic Cells (%) [9]: 42%
Population Normal (%) [9]: 79%
Population Pyknosed Nuclei (%) [9]: 60%
Population Tubulin-Different-Phenotype (%) [9]: 43%
Total Cell Count [9]: 213
Population Apoptotic (%) [10]: 36%
Population Fragmented Nuclei (%) [10]: 12%
Population Healthy Nuclei (%) [10]: 45%
Population Hoechst High Intensity Objects (%) [10]: 8%
Population Membrane Permeable-Phenotype (%) [10]: 6%
Population Mitochondria Different-Phenotype (%) [10]: 30%
Population Mitotic Cells (%) [10]: 63%
Population Normal (%) [10]: 91%
Population Pyknosed Nuclei (%) [10]: 42%
Population Tubulin-Different-Phenotype (%) [10]: 59%
Total Cell Count [10]: 118
Population Apoptotic (%) [11]: 64%
Population Fragmented Nuclei (%) [11]: 14%
Population Healthy Nuclei (%) [11]: 29%
Population Hoechst High Intensity Objects (%) [11]: 14%
Population Membrane Permeable-Phenotype (%) [11]: 2%
Population Mitochondria Different-Phenotype (%) [11]: 95%
Population Mitotic Cells (%) [11]: 35%
Population Normal (%) [11]: 85%
Population Pyknosed Nuclei (%) [11]: 55%
Population Tubulin-Different-Phenotype (%) [11]: 89%
Total Cell Count [11]: 267
Population Apoptotic (%) [12]: 51%
Population Fragmented Nuclei (%) [12]: 6%
Population Healthy Nuclei (%) [12]: 42%
Population Hoechst High Intensity Objects (%) [12]: 6%
Population Mitochondria Different-Phenotype (%) [12]: 78%
Population Mitotic Cells (%) [12]: 48%
Population Normal (%) [12]: 93%
Population Pyknosed Nuclei (%) [12]: 51%
Population Tubulin-Different-Phenotype (%) [12]: 84%
Total Cell Count [12]: 246

CN(C)CC#Cc1ccc(OCCCc2sc(N3CCc4cccc(C(=O)Nc5nc6ccccc6s5)c4C3)nc2C(=O)O)c(F)c1 [A-1155463]
Population Apoptotic (%) [1]: 33%
Population Fragmented Nuclei (%) [1]: 12%
Population Healthy Nuclei (%) [1]: 42%
Population Hoechst High Intensity Objects (%) [1]: 11%
Population Membrane Permeable-Phenotype (%) [1]: 2%
Population Mitochondria Different-Phenotype (%) [1]: 68%
Population Mitotic Cells (%) [1]: 66%
Population Normal (%) [1]: 88%
Population Pyknosed Nuclei (%) [1]: 45%
Population Tubulin-Different-Phenotype (%) [1]: 40%
Total Cell Count [1]: 278
Population Apoptotic (%) [2]: 15%
Population Fragmented Nuclei (%) [2]: 4%
Population Healthy Nuclei (%) [2]: 44%
Population Hoechst High Intensity Objects (%) [2]: 3%
Population Membrane Permeable-Phenotype (%) [2]: 6%
Population Mitochondria Different-Phenotype (%) [2]: 17%
Population Mitotic Cells (%) [2]: 84%
Population Normal (%) [2]: 96%
Population Pyknosed Nuclei (%) [2]: 50%
Population Tubulin-Different-Phenotype (%) [2]: 17%
Total Cell Count [2]: 177
Population Apoptotic (%) [3]: 40%
Population Fragmented Nuclei (%) [3]: 8%
Population Healthy Nuclei (%) [3]: 41%
Population Hoechst High Intensity Objects (%) [3]: 10%
Population Membrane Permeable-Phenotype (%) [3]: 13%
Population Mitochondria Different-Phenotype (%) [3]: 63%
Population Mitotic Cells (%) [3]: 59%
Population Normal (%) [3]: 89%
Population Pyknosed Nuclei (%) [3]: 49%
Population Tubulin-Different-Phenotype (%) [3]: 64%
Total Cell Count [3]: 288
Population Apoptotic (%) [4]: 18%
Population Fragmented Nuclei (%) [4]: 20%
Population Healthy Nuclei (%) [4]: 39%
Population Hoechst High Intensity Objects (%) [4]: 7%
Population Membrane Permeable-Phenotype (%) [4]: 10%
Population Mitochondria Different-Phenotype (%) [4]: 17%
Population Mitotic Cells (%) [4]: 81%
Population Normal (%) [4]: 92%
Population Pyknosed Nuclei (%) [4]: 39%
Population Tubulin-Different-Phenotype (%) [4]: 26%
Total Cell Count [4]: 263
Population Apoptotic (%) [5]: 48%
Population Fragmented Nuclei (%) [5]: 11%
Population Healthy Nuclei (%) [5]: 38%
Population Hoechst High Intensity Objects (%) [5]: 14%
Population Membrane Permeable-Phenotype (%) [5]: 4%
Population Mitochondria Different-Phenotype (%) [5]: 54%
Population Mitotic Cells (%) [5]: 51%
Population Normal (%) [5]: 85%
Population Pyknosed Nuclei (%) [5]: 50%
Population Tubulin-Different-Phenotype (%) [5]: 37%
Total Cell Count [5]: 286
Population Apoptotic (%) [6]: 10%
Population Fragmented Nuclei (%) [6]: 4%
Population Healthy Nuclei (%) [6]: 56%
Population Hoechst High Intensity Objects (%) [6]: 2%
Population Membrane Permeable-Phenotype (%) [6]: 17%
Population Mitochondria Different-Phenotype (%) [6]: 7%
Population Mitotic Cells (%) [6]: 89%
Population Normal (%) [6]: 97%
Population Pyknosed Nuclei (%) [6]: 39%
Population Tubulin-Different-Phenotype (%) [6]: 24%
Total Cell Count [6]: 220
Population Apoptotic (%) [7]: 42%
Population Fragmented Nuclei (%) [7]: 12%
Population Healthy Nuclei (%) [7]: 43%
Population Hoechst High Intensity Objects (%) [7]: 10%
Population Membrane Permeable-Phenotype (%) [7]: 14%
Population Mitochondria Different-Phenotype (%) [7]: 35%
Population Mitotic Cells (%) [7]: 57%
Population Normal (%) [7]: 89%
Population Pyknosed Nuclei (%) [7]: 44%
Population Tubulin-Different-Phenotype (%) [7]: 54%
Total Cell Count [7]: 298
Population Apoptotic (%) [8]: 24%
Population Fragmented Nuclei (%) [8]: 19%
Population Healthy Nuclei (%) [8]: 52%
Population Hoechst High Intensity Objects (%) [8]: 3%
Population Membrane Permeable-Phenotype (%) [8]: 20%
Population Mitochondria Different-Phenotype (%) [8]: 13%
Population Mitotic Cells (%) [8]: 75%
Population Normal (%) [8]: 96%
Population Pyknosed Nuclei (%) [8]: 28%
Population Tubulin-Different-Phenotype (%) [8]: 48%
Total Cell Count [8]: 287
Population Apoptotic (%) [9]: 33%
Population Fragmented Nuclei (%) [9]: 16%
Population Healthy Nuclei (%) [9]: 35%
Population Hoechst High Intensity Objects (%) [9]: 17%
Population Membrane Permeable-Phenotype (%) [9]: 9%
Population Mitochondria Different-Phenotype (%) [9]: 30%
Population Mitotic Cells (%) [9]: 66%
Population Normal (%) [9]: 82%
Population Pyknosed Nuclei (%) [9]: 48%
Population Tubulin-Different-Phenotype (%) [9]: 37%
Total Cell Count [9]: 322
Population Apoptotic (%) [10]: 5%
Population Fragmented Nuclei (%) [10]: 7%
Population Healthy Nuclei (%) [10]: 78%
Population Hoechst High Intensity Objects (%) [10]: 4%
Population Membrane Permeable-Phenotype (%) [10]: 19%
Population Mitochondria Different-Phenotype (%) [10]: 4%
Population Mitotic Cells (%) [10]: 94%
Population Normal (%) [10]: 95%
Population Pyknosed Nuclei (%) [10]: 13%
Population Tubulin-Different-Phenotype (%) [10]: 26%
Total Cell Count [10]: 397
Population Apoptotic (%) [11]: 40%
Population Fragmented Nuclei (%) [11]: 15%
Population Healthy Nuclei (%) [11]: 56%
Population Hoechst High Intensity Objects (%) [11]: 11%
Population Membrane Permeable-Phenotype (%) [11]: 30%
Population Mitochondria Different-Phenotype (%) [11]: 13%
Population Mitotic Cells (%) [11]: 59%
Population Normal (%) [11]: 88%
Population Pyknosed Nuclei (%) [11]: 28%
Population Tubulin-Different-Phenotype (%) [11]: 52%
Total Cell Count [11]: 390
Population Apoptotic (%) [12]: 8%
Population Healthy Nuclei (%) [12]: 65%
Population Hoechst High Intensity Objects (%) [12]: 3%
Population Membrane Permeable-Phenotype (%) [12]: 43%
Population Mitochondria Different-Phenotype (%) [12]: 2%
Population Mitotic Cells (%) [12]: 91%
Population Normal (%) [12]: 96%
Population Pyknosed Nuclei (%) [12]: 19%
Population Tubulin-Different-Phenotype (%) [12]: 48%
Total Cell Count [12]: 365
